14 compounds from ChEMBL document CHEMBL4219069, “In silico studies, synthesis and pharmacological evaluation to explore multi-targeted approach for imidazole analogues as potential cholinesterase inhibitors with neuroprotective role for Alzheimer's disease” (Bioorg Med Chem, 2018) can be followed below.

For series [1], the target named is Acetylcholinesterase (Electrophorus electricus, UniProt O42275). The series is described as follows: Inhibition of electric eel AChE using acetylthiocholine iodide as substrate preincubated for 15 mins followed by substrate addition and measured for 45 mins by Ellmans microplate assay. For orientation: In Ellman's method for cholinesterases, released thiocholine reacts with DTNB.

Series [2] relates to Mus musculus. In words: Toxicity in Swiss albino mouse assessed as effect on behavior at 800 mg/kg, po administered for 14 consecutive days. The class given is organism-based. Particulars: in vivo. The method in brief: (§1)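 Acute oral toxicity per OECD-423 in Swiss albino mice (20–25 g), 3 male + 3 female per group, acclimatized 15 days; suspension in water with 1% w/v sodium carboxymethylcellulose, given p.o. at 900 then 800 mg/kg. Clinical signs, behaviour (awareness, mood, CNS excitation/depression, autonomic reflexes) and mortality observed at 15 min–72 h and up to 14 days.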

For series [3], the system named is Mus musculus. In words: Toxicity in Swiss albino mouse assessed as CNS depression at 800 mg/kg, po administered for 14 consecutive days. The class given is organism-based. The following applies: in vivo. The method, boiled down:
as §1

The test system of series [4] is Mus musculus. In words: Toxicity in Swiss albino mouse assessed as effect on awareness at 800 mg/kg, po administered for 14 consecutive days. The class given is organism-based. The following applies: in vivo. The method, boiled down:
as §1

Series [5] concerns Mus musculus. In words: Toxicity in Swiss albino mouse assessed as effect on mood at 800 mg/kg, po administered for 14 consecutive days. The following applies: in vivo. Format: organism-based. The method, boiled down: as §1
For series [6], the target named is Cholinesterase (Equus caballus) (UniProt P81908). The series is described as follows: Inhibition of equine serum BChE at 10 uM using S-butyrylthiocholine chloride as substrate preincubated for 15 mins followed by substrate addition and measured for 45 mins by Ellmans microplate assay. The method in brief: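 BuChE Ellman microplate assay at single 10 µM concentration: 0.1 M sodium phosphate buffer pH 8, sample in DMSO (1% final DMSO), 15 min room-temperature preincubation, then DTNB and S-butyrylthiocholine chloride; absorbance at 412 nm for 45 min, corrected by enzyme-free blanks. Quadruplicate, repeated at least twice; percent inhibition ± SD.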

The test system of series [7] is Mus musculus. In words: Toxicity in Swiss albino mouse assessed as effect on autonomic reflexes at 800 mg/kg, po administered for 14 consecutive days. The following applies: in vivo. The class given is organism-based. The method, boiled down:
as §1

The test system of series [8] is Mus musculus. The series is described as follows: Reversal of scopolamine-induced memory deficit in Swiss albino mouse assessed as increase in step down latency time at 50 to 100 mg/kg, po administered for 8 days followed by scopolamine challenge by step down inhibitory avoidance test. The class given is functional, organism-based. The method in brief: (§2)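 Done after the EPM session in the same mouse groups: oral test dosing for 8 days, then scopolamine 0.4 mg/kg i.p. Training used Cook's pole apparatus, a wooden platform on a bronze-bar grid, with each mouse placed on the platform and allowed to step down. 24 h later the mouse was lowered onto the platform and step-down latency was timed. Dunnett post-test was applied.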

For series [9], the system named is Brain. The series is described as follows: Antioxidant activity in brain homogenate (unknown origin) assessed as decrease in TBARS formation by UV-visible spectrophotometric method. Format: functional, tissue-based. The method, boiled down:
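Brain tissue homogenate mixed with test sample at five concentrations, SDS, 20% acetic acid and […], then heated at 95°C for 60 min. After cooling, the chromogen was extracted into butanol:pyridine (15:1) and centrifuged. Absorbance of the organic layer was read at 532 nm against a blank, in duplicate. % inhibition of TBARS = (Abs control − Abs sample)×100/Abs control.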

In series [10] the test system is Mus musculus. The series is described as follows: Reversal of scopolamine-induced memory impairment in Swiss albino mouse assessed as decrease in transfer latency time at 50 to 100 mg/kg, po administered for 8 days followed by scopolamine challenge after 60 mins of last dose measured after 45 mins by elevated plus maze test. The class given is functional, organism-based. The method in brief:
(§3)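 Swiss albino mice (20–25 g, both sexes) were acclimatized 15 days and had five 5-min baseline trials on the elevated plus maze. Oral vehicle, test or piracetam (200 mg/kg) was given for 8 days. Scopolamine 0.4 mg/kg i.p. followed 1 h after the last dose. Training started 45 min later: each mouse was placed at the open-arm end facing away, and transfer latency was timed until all four legs entered a closed arm.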

Series [11] relates to Mus musculus. In words: Toxicity in Swiss albino mouse assessed as mortality at 800 mg/kg, po administered for 14 consecutive days. The class given is organism-based. The following applies: in vivo. The method in brief:
as §1

The subject of series [12] is Mus musculus. In words: Toxicity in Swiss albino mouse assessed as CNS excitation at 800 mg/kg, po administered for 14 consecutive days. The class given is organism-based. Particulars: in vivo. The method in brief: as §1
The nature of series [13]: Toxicity in Swiss albino mouse assessed as mortality at 900 mg/kg, po administered for 14 consecutive days. Format: organism-based. The following applies: in vivo. The method, boiled down:
as §1

The target in series [14] is Cholinesterase (Equus caballus, UniProt P81908). In words: Inhibition of equine serum BuChE using S-butyrylthiocholine chloride as substrate preincubated for 15 mins followed by substrate addition and measured for 45 mins by Ellmans microplate assay.
Series [15] concerns the target Acetylcholinesterase (Homo sapiens, UniProt P22303). The series is described as follows: Inhibition of AChE (unknown origin).
Series [16] deals with Mus musculus. In words: Reversal of scopolamine-induced memory deficit in Swiss albino mouse assessed as increase in step down latency time at 50 mg/kg, po administered for 8 days followed by scopolamine challenge by step down inhibitory avoidance test. The class given is functional, organism-based. The method in brief: as §2
The test system of series [17] is Mus musculus. The series is described as follows: Reversal of scopolamine-induced memory impairment in Swiss albino mouse assessed as decrease in transfer latency time at 50 mg/kg, po administered for 8 days followed by scopolamine challenge after 60 mins of last dose measured after 45 mins by elevated plus maze test. Format: functional, organism-based. The method, boiled down:
as §3

In series [18] the test system is Mus musculus. The series is described as follows: Reversal of scopolamine-induced memory deficit in Swiss albino mouse assessed as increase in step down latency time at 200 mg/kg, po administered for 8 days followed by scopolamine challenge by step down inhibitory avoidance test. Format: functional, organism-based. The method in brief:
(§4)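 Swiss albino mice (20–25 g, both sexes), dosed p.o. once daily for eight days; scopolamine HBr 0.4 mg/kg i.p. given 1 h after the last dose. Transfer latency on elevated plus maze (open to closed arm, all four legs) recorded 45 min after scopolamine, after five 5-min pre-trials. Step-down latency on Cook's pole apparatus measured 24 h after training. Dunnett post-test.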

The subject of series [19] is Mus musculus. The series is described as follows: Reversal of scopolamine-induced memory impairment in Swiss albino mouse assessed as decrease in transfer latency time at 200 mg/kg, po administered for 8 days followed by scopolamine challenge after 60 mins of last dose measured after 45 mins by elevated plus maze test. The class given is functional, organism-based. The method in brief: as §4

Structures are written as SMILES. pIC50: −log10 of the molar value. Activity calls are given as the source filed them. The calls are words filed in the database; no cut-off is given here.

Sequence of Cholinesterase (Equus caballus) (P81908 whole entry): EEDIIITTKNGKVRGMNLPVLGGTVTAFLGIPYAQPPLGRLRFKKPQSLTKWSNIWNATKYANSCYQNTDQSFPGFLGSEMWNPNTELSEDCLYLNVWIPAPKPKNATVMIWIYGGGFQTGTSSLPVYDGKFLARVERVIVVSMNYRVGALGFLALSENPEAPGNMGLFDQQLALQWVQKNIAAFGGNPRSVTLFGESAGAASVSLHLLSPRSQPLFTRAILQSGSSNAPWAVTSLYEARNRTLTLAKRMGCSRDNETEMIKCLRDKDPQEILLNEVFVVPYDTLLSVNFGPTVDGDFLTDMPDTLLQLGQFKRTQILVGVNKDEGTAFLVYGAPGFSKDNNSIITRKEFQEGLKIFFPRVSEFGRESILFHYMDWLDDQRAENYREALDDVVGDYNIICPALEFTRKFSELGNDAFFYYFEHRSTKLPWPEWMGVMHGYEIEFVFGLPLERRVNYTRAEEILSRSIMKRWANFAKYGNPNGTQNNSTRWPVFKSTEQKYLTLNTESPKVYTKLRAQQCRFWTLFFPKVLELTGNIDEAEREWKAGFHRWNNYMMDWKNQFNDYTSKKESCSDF
Sequence of Acetylcholinesterase (Electrophorus electricus, UniProt O42275) (O42275 whole entry): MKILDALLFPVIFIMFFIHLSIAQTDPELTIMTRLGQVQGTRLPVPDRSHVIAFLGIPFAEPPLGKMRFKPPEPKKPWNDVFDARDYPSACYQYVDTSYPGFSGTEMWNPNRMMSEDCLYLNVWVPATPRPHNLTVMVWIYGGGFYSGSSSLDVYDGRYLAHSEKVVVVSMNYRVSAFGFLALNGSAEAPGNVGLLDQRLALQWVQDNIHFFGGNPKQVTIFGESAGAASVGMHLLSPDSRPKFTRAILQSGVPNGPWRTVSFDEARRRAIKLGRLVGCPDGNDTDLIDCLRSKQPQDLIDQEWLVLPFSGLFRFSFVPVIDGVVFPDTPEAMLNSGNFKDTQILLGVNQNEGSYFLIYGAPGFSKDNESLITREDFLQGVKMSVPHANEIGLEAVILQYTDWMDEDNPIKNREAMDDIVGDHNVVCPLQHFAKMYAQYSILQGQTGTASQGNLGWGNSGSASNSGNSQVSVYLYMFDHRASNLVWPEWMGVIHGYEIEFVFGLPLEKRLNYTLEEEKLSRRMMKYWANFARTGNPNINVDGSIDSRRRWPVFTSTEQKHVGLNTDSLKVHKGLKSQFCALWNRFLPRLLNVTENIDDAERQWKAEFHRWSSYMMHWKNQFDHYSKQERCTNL
Sequence of Cholinesterase (P81908 whole entry): as the sequence (P81908 whole entry) above
Sequence of Acetylcholinesterase (Homo sapiens, UniProt P22303) (P22303 whole entry): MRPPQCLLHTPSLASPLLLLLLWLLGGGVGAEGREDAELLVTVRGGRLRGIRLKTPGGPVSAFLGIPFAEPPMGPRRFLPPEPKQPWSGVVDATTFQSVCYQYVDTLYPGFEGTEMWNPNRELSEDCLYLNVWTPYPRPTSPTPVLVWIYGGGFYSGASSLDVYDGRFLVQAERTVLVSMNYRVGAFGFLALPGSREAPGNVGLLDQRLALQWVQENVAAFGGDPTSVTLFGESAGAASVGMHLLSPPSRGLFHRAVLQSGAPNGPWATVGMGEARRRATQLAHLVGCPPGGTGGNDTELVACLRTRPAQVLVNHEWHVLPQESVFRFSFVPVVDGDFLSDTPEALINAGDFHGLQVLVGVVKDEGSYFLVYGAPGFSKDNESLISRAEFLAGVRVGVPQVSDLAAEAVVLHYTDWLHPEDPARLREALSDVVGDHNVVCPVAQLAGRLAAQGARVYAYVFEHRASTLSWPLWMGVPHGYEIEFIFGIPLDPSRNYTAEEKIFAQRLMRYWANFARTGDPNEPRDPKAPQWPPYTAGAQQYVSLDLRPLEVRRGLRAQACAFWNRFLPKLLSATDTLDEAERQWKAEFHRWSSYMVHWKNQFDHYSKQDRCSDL

A word on the inhibition: it is the relative decrease from the control value, in per cent. What is called pIC50 is −log10 of the IC50, conventionally taken in molar units. The mortality is the share of the test organisms that died. Turning to `COc1cc(-c2nc(-c3ccccc3)c(-c3ccccc3)[nH]2)cc(OC)c1OC`, the IC50 result in series [1] is listed as “Not Active”. The Activity entry in series [2], in series [3], in series [4], in [5], in series [7] and in [11] was “Non-Toxic” throughout. In series [12], the Activity result is on record as “Non-Toxic”. Besides, in series [6], the inhibition amounted to 81.3%. For the same compound, the result in series [8] and in series [10] was Active. The pIC50 was 4.21 in series [9] and 5.30 in [14] (read-out: IC50). Moreover, in series [13], the mortality at 14 days came to 50%.
Turning to `Oc1ccc(-c2nc(-c3ccccc3)c(-c3ccccc3)[nH]2)cc1`, the inhibition result in [6] was “inactive”. Moreover, the negative logarithm of the IC50 (pIC50) in series [9] is 4.21.
In turn, `COc1cccc(-c2nc(-c3ccccc3)c(-c3ccccc3)[nH]2)c1` registered an inhibition in [6] of 19.2%. In addition, the pIC50 in series [9] was 4.06.
In the case of `CCCCOc1ccc(C(=O)CCN2CCCCC2)cc1` [DYCLONINE], the pIC50 in series [15] is 6.74.
For the compound `COc1ccc(-c2nc(-c3ccccc3)c(-c3ccccc3)[nH]2)cc1OC`, the inhibition result in series [6] is “inactive”. The pIC50 in series [9] was 4.03.
In series [15], `CCc1nn(CCCN2CCN(c3cccc(Cl)c3)CC2)c(=O)n1CCOc1ccccc1` [NEFAZODONE] showed a pIC50 of 5.98.
On to `COc1cc(-c2nc(-c3ccccc3)c(-c3ccccc3)[nH]2)cc(OC)c1O`, for which the inhibition entry in series [6] was “inactive”. For the same compound, in series [9], the pIC50 was 3.58.
For `c1ccc(-c2nc[nH]c2-c2ccccc2)cc1`, the inhibition in series [6] is 13%. Besides, in series [9], the pIC50 was 4.03.
Regarding `c1ccc(-c2nc(-c3ccccc3)c(-c3ccccc3)[nH]2)cc1`, the inhibition result in series [6] was “inactive”. Also, in [9], the pIC50 was 3.97.
For `Oc1ccccc1-c1nc(-c2ccccc2)c(-c2ccccc2)[nH]1` the same measures were 13.7% and 4.00.
For `Oc1ccc(-c2nc(-c3ccccc3)c(-c3ccccc3)[nH]2)cc1O` the same measures were 79.5% and 4.23.
As to `O=C1O[C@H]([C@@H](O)CO)C(O)=C1O` [ASCORBIC ACID], the pIC50 in [9] is 4.41.
In the case of `Oc1cccc(-c2nc(-c3ccccc3)c(-c3ccccc3)[nH]2)c1`, the pIC50 in series [1] (read-out: IC50) is 5.27; in series [9] it was 4.21. In addition, the outcome in series [16] and in [17] was Active. Moreover, in series [6], the inhibition entry was “inactive”. Further, the IC50 result in series [14] is reported as “Not Active”.
With `NC(=O)CN1CCCC1=O`, the outcome in series [18] and in series [19] was Active.
